ChEMBL document CHEMBL4402513, “Bio-Inspired Dual-Selective BCL-2/c-MYC G-Quadruplex Binders: Design, Synthesis, and Anticancer Activity of Drug-like Imidazo[2,1-i]purine Derivatives” (J Med Chem, 2020)
Calls of active or inactive are those of the source. The rule behind the calls is not given here.

Columns and labels:
[1] = test system: Quadruplex DNA; assay: Binding affinity to synthetic BCL2 G4 quadruplex DNA assessed as change in melting temperature at 10 molar equiv to DNA measured after 10 mins by circular dichroism melting analysis; format: nucleic-acid assay
Method in brief: (§1)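 CD melting of folded DNA (G4 10 µM, duplex 15 µM) in 20 mM KCl, 5 mM KH2PO4 (pH 7.0), without and with 10 molar equivalents of ligand. Tm was taken from curve fitting, and ΔTm = Tm(DNA+ligand) − Tm(DNA). Runs were done in triplicate and averaged.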

[2] = test system: Quadruplex DNA; assay: Binding affinity to synthetic c-MYC G4 quadruplex DNA assessed as change in melting temperature at 10 molar equiv to DNA measured after 10 mins by circular dichroism melting analysis; format: nucleic-acid assay; method in brief: as §1
[3] = test system: Quadruplex DNA; assay: Binding affinity to synthetic c-KIT1 G4 quadruplex DNA assessed as change in melting temperature at 10 molar equiv to DNA measured after 10 mins by circular dichroism melting analysis; format: nucleic-acid assay; method in brief: as §1
[4] = test system: Quadruplex DNA; assay: Binding affinity to human telomeric 23 G4 quadruplex DNA assessed as change in melting temperature at 10 molar equiv to DNA measured after 10 mins by circular dichroism melting analysis; format: nucleic-acid assay; method in brief: as §1
[5] = Binding affinity to synthetic 20-mer hairpin duplex DNA assessed as change in melting temperature at 10 molar equiv to DNA measured after 10 mins by circular dichroism melting analysis; method in brief: as §1
[6] = test system: Quadruplex DNA; assay: Binding affinity to synthetic BCL2 G4 quadruplex DNA assessed as change in chiral structure at 10 molar equiv to DNA measured after 10 mins by circular dichroism spectroscopic analysis; format: nucleic-acid assay
Method in brief: (§2)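 CD spectra of annealed DNA in 20 mM KCl, 5 mM KH2PO4 (pH 7.0). G4 DNAs were at 10 µM and duplex at 15 µM. Ligand (10 mM DMSO stock) was added at 10 molar equivalents. Spectra were recorded 10 min after addition at 20 °C over 230–360 nm, averaged over three scans and baseline corrected.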

[7] = test system: Quadruplex DNA; assay: Binding affinity to synthetic c-MYC G4 quadruplex DNA assessed as change in chiral structure at 10 molar equiv to DNA measured after 10 mins by circular dichroism spectroscopic analysis; format: nucleic-acid assay; method in brief: as §2
[8] = test system: Quadruplex DNA; assay: Binding affinity to synthetic c-KIT1 G4 quadruplex DNA assessed as change in chiral structure at 10 molar equiv to DNA measured after 10 mins by circular dichroism spectroscopic analysis; format: nucleic-acid assay; method in brief: as §2
[9] = test system: Quadruplex DNA; assay: Binding affinity to human telomeric 23 G4 quadruplex DNA assessed as change in chiral structure at 10 molar equiv to DNA measured after 10 mins by circular dichroism spectroscopic analysis; format: nucleic-acid assay; method in brief: as §2
[10] = Binding affinity to synthetic 20-mer hairpin duplex DNA assessed as change in chiral structure at 10 molar equiv to DNA measured after 10 mins by circular dichroism spectroscopic analysis; method in brief: as §2
[11] = test system: Jurkat; assay: Cytotoxicity against human Jurkat cells assessed as reduction in cell viability measured after 48 hrs by combined MTT and trypan blue staining based cell counting assay; format: functional
Method in brief: (§3)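 Cells were seeded at 10^4/well (HDF 10^3), grown 24 h, then treated 48 h at 5–100 µM in 0.5% v/v DMSO. Read-outs were MTT (1 h, 37 °C, absorbance 550 nm; Jurkat handled by centrifugation) combined with trypan blue live/dead counting into a survival index versus untreated cells. IC50 came from nonlinear regression, n = 6 per experiment ×3 (n = 18), mean ± SEM.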

[12] = test system: Jurkat; assay: Cytotoxicity against human Jurkat cells assessed as cell viability at 50 uM measured after 48 hrs by combined MTT and trypan blue staining based cell counting assay relative to control; format: functional; conditions: read-out: Activity; method in brief: as §3
[13] = test system: MCF7; assay: Cytotoxicity against human MCF7 cells assessed as reduction in cell viability measured after 48 hrs by combined MTT assay; format: functional, cell-based; conditions: MCF7, 48 h; method in brief: as §3
[14] = test system: HCT-116; assay: Cytotoxicity against human HCT116 cells assessed as reduction in cell viability measured after 48 hrs by combined MTT assay; format: functional, cell-based; conditions: HCT-116, 48 h; method in brief: as §3
[15] = test system: A-375; assay: Cytotoxicity against human A375 cells assessed as reduction in cell viability measured after 48 hrs by combined MTT assay; format: functional, cell-based; conditions: A-375, 48 h; method in brief: as §3
[16] = test system: HaCaT; assay: Cytotoxicity against human HaCaT cells assessed as reduction in cell viability measured after 48 hrs by combined MTT assay; format: cell-based; method in brief: as §3
[17] = test system: NHDF; assay: Cytotoxicity against HDF cells assessed as reduction in cell viability measured after 48 hrs by combined MTT assay; format: cell-based; conditions: Homo sapiens; method in brief: as §3
[18] = test system: Jurkat; assay: Induction of apoptosis in human Jurkat cells assessed as viable cells at 25 uM measured after 48 hrs by Annexin V-FITC/propidium iodide staining based flow cytometry (reference value: 97%); format: functional; conditions: read-out: Activity
[19] = test system: Jurkat; assay: Induction of apoptosis in human Jurkat cells assessed as early apoptotic cells at 25 uM measured after 48 hrs by Annexin V-FITC/propidium iodide staining based flow cytometry (reference value: 0.3%); format: functional
[20] = test system: Jurkat; assay: Induction of apoptosis in human Jurkat cells assessed as late apoptotic cells at 25 uM measured after 48 hrs by Annexin V-FITC/propidium iodide staining based flow cytometry (reference value: 1.4%); format: functional
[21] = test system: Jurkat; assay: Down regulation of c-MYC mRNA expression in human Jurkat cells at 25 uM measured after 24 hrs by RT-qPCR analysis relative to control; format: functional
Method in brief: (§4)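 Jurkat cells were treated 24 h at 25 µM, and total RNA was extracted with TRI Reagent. 0.5 µg RNA was reverse transcribed with MMLV RT and random primers (22 °C 10 min, 42 °C 60 min). SYBR qPCR ran 40 cycles (95/59/72 °C) in duplicate with GAPDH as reference. Relative expression was calculated by the […] method from at least three independent experiments.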

[22] = test system: Jurkat; assay: Down regulation of BCL2 mRNA expression in human Jurkat cells at 25 uM measured after 24 hrs by RT-qPCR analysis relative to control; format: functional; method in brief: as §4
[23] = test system: Jurkat; assay: Down regulation of c-MYC expression in human Jurkat cells at 25 uM measured after 24 hrs by Western blot analysis relative to control; format: functional
Method in brief: (§5)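 Jurkat cells treated 24 h at 25 µM were lysed in 50 mM Hepes pH 7.4, 50 mM NaCl, 1% Triton with protease inhibitors. Protein was quantified by Bradford and run on 10% SDS-PAGE to nitrocellulose. Blots were probed with anti-Bcl-2, anti-c-Myc and anti-β-actin and detected by ECL. Densitometry was normalised to β-actin and expressed as % of control; three independent experiments.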

[24] = test system: Jurkat; assay: Down regulation of BCL2 expression in human Jurkat cells at 25 uM measured after 24 hrs by Western blot analysis relative to control; format: functional; method in brief: as §5
[25] = biological target: Quadruplex DNA; assay: Binding affinity to synthetic Cy5-fluorescently labeled c-MYC G4 quadruplex DNA by microscale thermophoresis method; format: nucleic-acid assay
Method in brief: (§6)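 MST with Cy5-labelled oligonucleotides annealed at 1 µM in 5 mM KH2PO4/20 mM KCl (pH 7.0), then diluted in the same buffer with 0.1% Tween. DNA was held at 40 nM. Ligand was serially diluted 1:2 from a 4 mM DMSO stock and mixed 1:1 with DNA, giving 5% final DMSO. Kd was derived from thermophoresis binding curves.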

[26] = biological target: Quadruplex DNA; assay: Binding affinity to synthetic Cy5-fluorescently labeled BCL2 G4 quadruplex DNA by microscale thermophoresis method; format: nucleic-acid assay; method in brief: as §6
[27] = biological target: Quadruplex DNA; assay: Binding affinity to synthetic Cy5-fluorescently labeled c-KIT1 G4 quadruplex DNA by microscale thermophoresis method; format: nucleic-acid assay; method in brief: as §6
[28] = Binding affinity to synthetic Cy5-fluorescently labeled 20-mer hairpin duplex DNA by microscale thermophoresis method; method in brief: as §6
[29] = test system: Quadruplex DNA; assay: Binding affinity to human Cy5-fluorescently labeled telomeric 23 G4 quadruplex DNA by microscale thermophoresis method; format: nucleic-acid assay; method in brief: as §6
[30] = test system: Quadruplex DNA; assay: Binding affinity to synthetic c-MYC G4 quadruplex DNA up to 5:1 compound/DNA ratio by 1H-NMR analysis; format: nucleic-acid assay
Method in brief: (§7)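 1H NMR titration of G4 DNA at 0.2 mM in H2O/D2O 9:1 containing 5 mM KH2PO4, 20 mM KCl, 0.2 mM EDTA (pH 7.0), with DPFGSE water suppression. Ligand aliquots from 20 mM deutero-DMSO stock were added in the tube up to 5:1 ligand/G4. Imino and aromatic proton shifts were monitored.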

[31] = test system: Quadruplex DNA; assay: Binding affinity to synthetic BCL2 G4 quadruplex DNA up to 5:1 compound/DNA ratio by 1H-NMR analysis; format: nucleic-acid assay; method in brief: as §7

CN(C)c1ccc(-c2nc3c4ncn(CCCNC(=N)N)c4ncn3c2NC(C)(C)C)cc1
ΔTm [1]: 2.8 °C | ΔTm [2]: 2.5 °C | ΔTm [3]: 2.1 °C | ΔTm [4]: 0.6 °C | ΔTm [5]: 0.2 °C

CC(C)(C)Nc1c(-c2ccccc2OCCN2CCOCC2)nc2c3ncn(CCN4CCOCC4)c3ncn12
ΔTm [1]: 1.9 °C | ΔTm [2]: 1.9 °C | ΔTm [3]: 0.8 °C | ΔTm [4]: 0.1 °C | ΔTm [5]: 1.2 °C

CC(C)(C)Nc1c(-c2ccc(N3CCOCC3)cc2)nc2c3ncn(CCN4CCCC4)c3ncn12
ΔTm [1]: 9.1 °C | ΔTm [2]: 8.7 °C | ΔTm [3]: 2.9 °C | ΔTm [4]: 2.2 °C | ΔTm [5]: 6 °C

CN(C)c1ccc(-c2nc3c4ncn(CCN5CCCC5)c4ncn3c2NC(C)(C)C)cc1
ΔTm [1]: 13.4 °C | ΔTm [2]: 19.5 °C | ΔTm [3]: 7.3 °C | ΔTm [4]: 4.8 °C | ΔTm [5]: 7.5 °C

CC(C)(C)Nc1c(-c2ccc(Cl)cc2)nc2[nH]c(=O)c3ncn(CCN4CCOCC4)c3n12
Activity [6]: inactive | Activity [7]: inactive | Activity [8]: inactive | Activity [9]: inactive | Activity [10]: inactive | deltaTm [1]: inactive | deltaTm [2]: inactive | deltaTm [3]: inactive | deltaTm [4]: inactive | deltaTm [5]: inactive

CC(C)(C)Nc1c(-c2ccc(Cl)cc2)nc2c3ncn(CCN4CCCC4)c3ncn12
ΔTm [1]: 4.5 °C | ΔTm [2]: 6.4 °C | ΔTm [3]: 2.3 °C | ΔTm [4]: 2.3 °C | ΔTm [5]: 1.9 °C

CN(C)CCCn1cnc2c1ncn1c(NC(C)(C)C)c(-c3ccc(Cl)cc3)nc21
ΔTm [1]: 6.7 °C | ΔTm [2]: 12.8 °C | ΔTm [3]: 2.8 °C | ΔTm [4]: 2.4 °C | ΔTm [5]: -0.5 °C | Activity [11]: Dose-dependent effect | IC50 [11]: 17 µM | viability at 50 µM [12]: 25% | IC50 [13]: > 100 µM | IC50 [14]: > 100 µM | IC50 [15]: > 100 µM | IC50 [16]: > 100 µM | IC50 [17]: 80 µM | viability at 25 µM [18]: 0.5% | Activity [19]: 0.5% | Activity [20]: 99% | Activity [21]: 66% | Activity [22]: 67% | Activity [23]: 50% | Activity [24]: 40% | Kd [25]: 26 µM | Kd [26]: 60 µM | Kd [27]: 51 µM | Activity [28]: inactive | Activity [29]: inactive | Activity [30]: Active | Activity [31]: Active

CN(C)CCCn1cnc2c1ncn1c(NC(C)(C)C)c(-c3ccccc3F)nc21
ΔTm [1]: 8.2 °C | ΔTm [2]: 11.5 °C | ΔTm [3]: 2.6 °C | ΔTm [4]: 1.2 °C | ΔTm [5]: 0.2 °C | viability at 50 µM [12]: 60% | viability at 25 µM [18]: 16% | Activity [19]: 13% | Activity [20]: 68% | Activity [21]: 56% | Activity [22]: 43% | Activity [23]: Active | Activity [24]: Active

CC(C)(C)Nc1c(-c2ccccc2OCCN2CCCC2)nc2c3ncn(CCN4CCCC4)c3ncn12
ΔTm [1]: 7.1 °C | ΔTm [2]: 8.4 °C | ΔTm [3]: 4.5 °C | ΔTm [4]: 4.9 °C | ΔTm [5]: 2.2 °C

CC(C)(C)Nc1c(-c2ccccc2F)nc2c3ncn(CCN4CCOCC4)c3ncn12
ΔTm [1]: 2.6 °C | ΔTm [2]: 1.9 °C | ΔTm [3]: 1 °C | ΔTm [4]: 0.7 °C | ΔTm [5]: 0.5 °C
